For eleven compounds, Activity and inhibition in vivo results are on record in ChEMBL document CHEMBL1150421, “Synthesis and analgesic/anti-inflammatory evaluation of fused heterocyclic ring systems incorporating phenylsulfonyl moiety” (2008).

Test [1] relates to Mus musculus. As to the kind of experiment: Analgesic activity in Albino mouse at 50 mg/kg, po assessed as thermal stimuli reaction time change after 2 hrs by hot plate method relative to basal level. Format: functional. Put shortly: (§1)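 Hot-plate at 52 °C ± 0.1 °C with a 60 s cut-off, six mice per group. Dosing was oral, 50 mg/kg in 2% Tween 80. Latency to paw licking or jumping was recorded before dosing and at 0.5, 1 and 2 h. Results are given as % change from the pre-drug value, with one-way ANOVA and Duncan's test (P < 0.05).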
On the technique in general: Thermal pain tests record how soon the animal reacts.

Test [2] deals with Mus musculus. In words: Analgesic activity in Albino mouse at 50 mg/kg, po assessed as thermal stimuli reaction time change after 1 hr by hot plate method relative to basal level. Format: functional. In a few lines: as §1
For test [3], the system named is Rattus norvegicus. As to the kind of experiment: Antiinflammatory activity in Albino rat assessed as inhibition of carrageenan-induced edema at 50 mg/kg, po after 5 hrs. (In the carrageenan paw model, swelling and tenderness develop within hours.)
For test [4], the system named is Mus musculus. In words: Analgesic activity in Albino mouse at 50 mg/kg, po assessed as thermal stimuli reaction time change after 2 hrs mins by hot plate method relative to indomethacin. Format: functional.
Test [5] has as its system Rattus norvegicus. As to the kind of experiment: Antiinflammatory activity in Albino rat assessed as inhibition of carrageenan-induced edema at 50 mg/kg, po after 4 hrs.
Test [6] concerns Mus musculus. As to the kind of experiment: Analgesic activity in Albino mouse at 50 mg/kg, po assessed as thermal stimuli reaction time change after 30 mins by hot plate method relative to indomethacin. It is filed as functional.
The test system of test [7] is Mus musculus. As to the kind of experiment: Analgesic activity in Albino mouse at 50 mg/kg, po assessed as thermal stimuli reaction time change after 1 hr by hot plate method relative to indomethacin. It is filed as functional.
Test [8] has as its system Mus musculus. As to the kind of experiment: Analgesic activity against visceral pain in Albino mouse assessed as acetic acid-induced writhing at 50 mg/kg, po after 30 mins relative to indomethacin. It is filed as functional. Background: Writhing tests count abdominal constrictions after an irritant is injected.
The subject of test [9] is Rattus norvegicus. As to the kind of experiment: Antiinflammatory activity in Albino rat assessed as inhibition of carrageenan-induced edema at 50 mg/kg, po after 3 hrs.
The test system of test [10] is Mus musculus. As to the kind of experiment: Analgesic activity in Albino mouse at 50 mg/kg, po assessed as thermal stimuli reaction time change after 30 mins by hot plate method relative to basal level. It is filed as functional. Put shortly:
as §1

For test [11], the system named is Rattus norvegicus. In words: Antiinflammatory activity in Albino rat assessed as inhibition of carrageenan-induced edema at 50 mg/kg, po after 2 hrs.
Test [12] has as its system Rattus norvegicus. In words: Antiinflammatory activity in Albino rat assessed as inhibition of carrageenan-induced edema at 50 mg/kg, po after 6 hrs.
Test [13] concerns Mus musculus. As to the kind of experiment: Analgesic activity against visceral pain in Albino mouse assessed as acetic acid-induced writhing at 50 mg/kg, po after 30 mins. Format: functional. Put shortly:
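Mice (20–25 g, acclimatized 1 week, 12 h light/dark, 21–23 °C) given compound orally at 50 mg/kg as a suspension in 2% Tween 80. Negative controls got water in Tween 80. Visceral pain measured as acetic acid-induced writhing; indomethacin 50 mg/kg was the reference.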

Test [14] relates to Rattus norvegicus. As to the kind of experiment: Antiinflammatory activity in Albino rat assessed as inhibition of carrageenan-induced edema at 50 mg/kg, po after 1 hr.

SMILES strings stand for the structures.

As usually defined, the inhibition in vivo is the share of the control response that was lost under treatment. Take `Cc1ccc(-c2c(S(=O)(=O)c3ccccc3)cnc3cc(-c4ccccc4)nn23)cc1`: the Activity in the test on Mus musculus [1] was found to be 15.2%; in the test with Mus musculus [2] it was 18.6%; in the test with Mus musculus [4], 0.19; in the test with Mus musculus [6] it was 0.35; in the test with Mus musculus [7], 0.24; in the test on Mus musculus [8], 0.32. The Activity came out at 15.2% in the test on Mus musculus [10] and 28% in the test with Mus musculus [13]. The inhibition in vivo at 50 mg/kg with Rattus norvegicus [3] worked out at 28.2%; in the test on Rattus norvegicus [5], 22.6%; in the test with Rattus norvegicus [9], 36.4%; with Rattus norvegicus [11] it was 41%; in the test on Rattus norvegicus [12], 15.5%; in the test with Rattus norvegicus [14], 42.5%.
As to `Cc1ccc(-c2c(S(=O)(=O)c3ccccc3)cnc3cc(-c4ccc(Br)cc4)nn23)cc1`, the Activity with Mus musculus [1] was determined as 56.4%; in the test on Mus musculus [2], 56.4%; with Mus musculus [4] it was 0.7; in the test on Mus musculus [6] it was 0.67; in the test with Mus musculus [7] it was 0.73; in the test with Mus musculus [8], 0.76. Further, the Activity in the test on Mus musculus [10] is 29%; in the test with Mus musculus [13] it was 65.2%. Further, the inhibition in vivo at 50 mg/kg with Rattus norvegicus [3] worked out at 31.7%; in the test with Rattus norvegicus [5] it was 26.6%; in the test with Rattus norvegicus [9], 69.2%; with Rattus norvegicus [11] it was 72.6%; with Rattus norvegicus [12], 54.3%; in the test on Rattus norvegicus [14], 74.1%.
For the compound `Cc1ccc(-c2c(S(=O)(=O)c3ccccc3)cnc3ncnn23)cc1`, the Activity in the test on Mus musculus [1] came out at 0%; in the test on Mus musculus [2], 5.3%; in the test with Mus musculus [4] it was 0; in the test on Mus musculus [6], 0.16; with Mus musculus [7], 0.06; in the test on Mus musculus [8] it was 0. Besides, the Activity in the test on Mus musculus [10] is reported as 7.1%. Also, the inhibition in vivo at 50 mg/kg in the test with Rattus norvegicus [3] was 2.4%; in the test with Rattus norvegicus [5], 3.3%; with Rattus norvegicus [9] it was 4.4%; in the test with Rattus norvegicus [11], 5.2%; in the test on Rattus norvegicus [12] it was 1.9%; in the test on Rattus norvegicus [14], 7.5%.
For `Cc1ccc(-c2c(S(=O)(=O)c3ccccc3)cnc3cc(C)nn23)cc1`, the Activity is on record as 5.3% in the test on Mus musculus [1]; 16% in the test with Mus musculus [2]; 0.07 in the test with Mus musculus [4]; 0.37 in the test with Mus musculus [6]; 0.21 with Mus musculus [7]; 0.35 in the test on Mus musculus [8]. In addition, the Activity with Mus musculus [10] is 16%; with Mus musculus [13] it was 30%. Moreover, the inhibition in vivo at 50 mg/kg with Rattus norvegicus [3] was 8.1%; in the test on Rattus norvegicus [5], 14%; in the test on Rattus norvegicus [9], 23.2%; in the test with Rattus norvegicus [11], 25.2%; in the test with Rattus norvegicus [12], 8.7%; with Rattus norvegicus [14] it was 25.8%.
As for `Cc1ccc(-c2c(S(=O)(=O)c3ccccc3)cnc3c(Br)c(-c4ccccc4)nn23)cc1`, the Activity is given as 68.4% in the test with Mus musculus [1]; 78% in the test on Mus musculus [2]; 0.84 in the test on Mus musculus [4]; 1.02 with Mus musculus [6]; 1.02 with Mus musculus [7]; 0.99 in the test on Mus musculus [8]. For the same compound, the Activity is 43.8% with Mus musculus [10] and 85.6% in the test on Mus musculus [13]. In addition, the inhibition in vivo at 50 mg/kg turned out to be 0% in the test on Rattus norvegicus [3]; 12.5% in the test with Rattus norvegicus [5]; 54.8% in the test with Rattus norvegicus [9]; 61% in the test with Rattus norvegicus [11]; 6.6% in the test on Rattus norvegicus [12]; 65.5% in the test on Rattus norvegicus [14].
Turning to `O=S(=O)(c1ccccc1)c1cnc2cc(-c3ccc(Cl)cc3)nn2c1-c1ccc(Br)cc1`, the Activity in the test with Mus musculus [1] was 51.8%; in the test with Mus musculus [2] it was 72.2%; in the test on Mus musculus [4], 0.63; in the test with Mus musculus [6], 0.77; in the test on Mus musculus [7], 0.93; in the test on Mus musculus [8], 0.77. The figures for the Activity in the test on Mus musculus [10] and in the test on Mus musculus [13] were 33% and 66.7%, respectively. Moreover, the inhibition in vivo at 50 mg/kg in the test on Rattus norvegicus [3] is 13.8%; in the test on Rattus norvegicus [5], 18.6%; with Rattus norvegicus [9], 24.8%; in the test on Rattus norvegicus [11], 24.7%; with Rattus norvegicus [12] it was 13.2%; with Rattus norvegicus [14], 24.2%.
For the compound `Cc1ccc(-c2c(S(=O)(=O)c3ccccc3)cnc3nc4ccccc4n23)cc1`, the Activity with Mus musculus [1] was 21.5%; in the test on Mus musculus [2], 23%; with Mus musculus [4], 0.26; in the test with Mus musculus [6], 0.21; in the test with Mus musculus [7] it was 0.3; with Mus musculus [8], 0.1. Moreover, the results for the Activity in the test with Mus musculus [10] and with Mus musculus [13] were 9.2% and 9.1%, respectively. Also, the inhibition in vivo at 50 mg/kg with Rattus norvegicus [3] is 0%; with Rattus norvegicus [5], 0%; in the test with Rattus norvegicus [9], 4.2%; in the test on Rattus norvegicus [11], 5%; in the test on Rattus norvegicus [12], 0%; in the test with Rattus norvegicus [14] it was 7.3%.
Take `O=S(=O)(c1ccccc1)c1cnc2ncnn2c1-c1ccc(Br)cc1`: the Activity with Mus musculus [1] came to 5.4%; in the test with Mus musculus [2], 6.8%; in the test on Mus musculus [4] it was 0.06; with Mus musculus [6], 0.12; in the test on Mus musculus [7] it was 0.08; with Mus musculus [8] it was 0.12. Moreover, the results for the Activity in the test on Mus musculus [10] and in the test on Mus musculus [13] were 5.4% and 10.8%, respectively. The inhibition in vivo at 50 mg/kg in the test with Rattus norvegicus [3] was 0.8%; in the test with Rattus norvegicus [5], 1.3%; in the test with Rattus norvegicus [9], 1.6%; with Rattus norvegicus [11], 4.2%; with Rattus norvegicus [12] it was 0.9%; in the test on Rattus norvegicus [14], 2.2%.
As to `Cc1ccc(-c2cc3ncc(S(=O)(=O)c4ccccc4)c(-c4ccc(C)cc4)n3n2)cc1`, the Activity with Mus musculus [1] is listed as 57.5%; with Mus musculus [2], 67.1%; in the test with Mus musculus [4], 0.71; with Mus musculus [6], 0.58; in the test on Mus musculus [7] it was 0.87; in the test with Mus musculus [8], 0.86. Moreover, the Activity is reported as 25% with Mus musculus [10] and 74.4% with Mus musculus [13]. Besides, the inhibition in vivo at 50 mg/kg with Rattus norvegicus [3] was 17%; with Rattus norvegicus [5], 20%; in the test with Rattus norvegicus [9], 31.2%; in the test with Rattus norvegicus [11] it was 42.6%; with Rattus norvegicus [12], 11.6%; in the test on Rattus norvegicus [14] it was 54.6%.
In the case of `Cc1cc2ncc(S(=O)(=O)c3ccccc3)c(-c3ccc(Br)cc3)n2n1`, the Activity with Mus musculus [1] was found to be 39.7%; in the test on Mus musculus [2], 44.1%; in the test with Mus musculus [4] it was 0.49; in the test with Mus musculus [6] it was 0.63; with Mus musculus [7], 0.57; in the test on Mus musculus [8], 0.65. Moreover, the Activity came to 27% in the test with Mus musculus [10] and 56.4% with Mus musculus [13]. The inhibition in vivo at 50 mg/kg in the test with Rattus norvegicus [3] turned out to be 0%; in the test on Rattus norvegicus [5], 0%; with Rattus norvegicus [9] it was 4.4%; in the test with Rattus norvegicus [11], 5.2%; with Rattus norvegicus [12], 0%; in the test on Rattus norvegicus [14] it was 7.4%.
Turning to `COc1ccc2c(c1)c(CC(=O)O)c(C)n2C(=O)c1ccc(Cl)cc1` [INDOMETHACIN], the Activity was determined as 81% in the test with Mus musculus [1], 77.2% in the test with Mus musculus [2], 43% in the test on Mus musculus [10] and 85.8% with Mus musculus [13]. Besides, the inhibition in vivo at 50 mg/kg came out at 28.4% in the test with Rattus norvegicus [3]; 28.7% in the test with Rattus norvegicus [5]; 44% with Rattus norvegicus [9]; 56% in the test with Rattus norvegicus [11]; 50% in the test with Rattus norvegicus [12]; 77% in the test on Rattus norvegicus [14].
